How the values were obtained:
[1] = target: Vascular endothelial growth factor receptor 3 (Homo sapiens, UniProt P35916); assay: Inhibition of VEGFR3 by microplate scintillation counting
Procedure, shortened: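 Radiometric FlashPlate assay using recombinant kinase (10–200 ng/well) with poly(Glu,Tyr)4:1 substrate. Buffer: 60 mM HEPES-NaOH pH 7.5, 3 mM MgCl2, 3 mM MnCl2, 3 µM orthovanadate, 1.2 mM DTT, PEG 20000, 1 µM [γ-33P]-ATP. Run 80 min at 30 °C, stopped with H3PO4, and 33P incorporation counted.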

[2] = target: Vascular endothelial growth factor receptor 2 (Homo sapiens, UniProt P35968); assay: Inhibition of VEGFR2 by microplate scintillation counting
[3] = target: T1, Serine/threonine-protein kinase Nek2 (Homo sapiens) (UniProt P51955); assay: Residual activity of NEK2 at 10 uM by microplate scintillation counting
T1 sequence (whole entry): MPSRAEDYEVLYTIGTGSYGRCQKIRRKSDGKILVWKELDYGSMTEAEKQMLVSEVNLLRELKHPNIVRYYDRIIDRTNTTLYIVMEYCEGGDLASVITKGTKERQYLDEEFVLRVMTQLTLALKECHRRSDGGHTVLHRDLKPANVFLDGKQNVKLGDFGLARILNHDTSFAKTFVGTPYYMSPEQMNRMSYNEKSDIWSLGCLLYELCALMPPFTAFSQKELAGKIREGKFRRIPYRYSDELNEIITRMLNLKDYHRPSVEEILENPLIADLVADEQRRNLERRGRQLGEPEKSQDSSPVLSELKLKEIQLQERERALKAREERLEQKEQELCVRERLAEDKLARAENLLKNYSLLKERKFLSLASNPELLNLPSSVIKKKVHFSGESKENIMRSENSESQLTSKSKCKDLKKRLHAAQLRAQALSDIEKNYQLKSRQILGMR

[4] = target: CDK9/cyclin T1 (Homo sapiens) (UniProt O60563+P50750); assay: Residual activity of CDK9/Cyclin T at 10 uM by microplate scintillation counting; assay type: protein-complex assay
[5] = target: Platelet-derived growth factor receptor beta (Homo sapiens, UniProt P09619); assay: Residual activity of PDGFRbeta at 0.1 uM by microplate scintillation counting
[6] = target: Ephrin type-A receptor 4 (Homo sapiens) (UniProt P54764); assay: Residual activity of EPHA4 at 1 uM by microplate scintillation counting
[7] = target: Serine/threonine-protein kinase PLK2 (Homo sapiens) (UniProt Q9NYY3); assay: Residual activity of SNK at 1 uM by microplate scintillation counting
[8] = target: Glycogen synthase kinase-3 alpha (Homo sapiens) (UniProt P49840); assay: Residual activity of GSK3alpha at 10 uM by microplate scintillation counting
[9] = target: Focal adhesion kinase 1 (Homo sapiens) (UniProt Q05397); assay: Residual activity of FAK at 1 uM by microplate scintillation counting
[10] = target: Casein kinase I isoform gamma-1 (Homo sapiens) (UniProt Q9HCP0); assay: Residual activity of CK1gamma1 at 0.1 uM by microplate scintillation counting
[11] = target: Dual specificity mitogen-activated protein kinase kinase 1 (Homo sapiens) (UniProt Q02750); assay: Residual activity of wild type MEK1 at 1 uM by microplate scintillation counting
[12] = target: T2, Activin receptor type-1B (Homo sapiens) (UniProt P36896); assay: Residual activity of ACVR1B at 0.1 uM by microplate scintillation counting
T2 sequence (whole entry): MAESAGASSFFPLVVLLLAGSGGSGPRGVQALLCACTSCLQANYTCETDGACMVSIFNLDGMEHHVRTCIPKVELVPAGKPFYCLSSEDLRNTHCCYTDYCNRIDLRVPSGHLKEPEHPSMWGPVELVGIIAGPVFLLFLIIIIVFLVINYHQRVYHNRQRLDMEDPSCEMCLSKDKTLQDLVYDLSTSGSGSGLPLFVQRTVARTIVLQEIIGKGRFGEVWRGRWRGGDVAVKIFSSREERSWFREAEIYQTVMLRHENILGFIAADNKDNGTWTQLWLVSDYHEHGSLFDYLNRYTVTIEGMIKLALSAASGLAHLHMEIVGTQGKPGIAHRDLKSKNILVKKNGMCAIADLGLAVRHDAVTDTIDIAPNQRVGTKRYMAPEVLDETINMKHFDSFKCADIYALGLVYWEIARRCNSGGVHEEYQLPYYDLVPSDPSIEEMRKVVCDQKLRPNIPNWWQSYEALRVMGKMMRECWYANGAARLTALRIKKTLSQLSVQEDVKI

[13] = target: T3, Aurora kinase C (Homo sapiens) (UniProt Q9UQB9); assay: Residual activity of Aurora-C at 0.1 uM by microplate scintillation counting
T3 sequence (whole entry): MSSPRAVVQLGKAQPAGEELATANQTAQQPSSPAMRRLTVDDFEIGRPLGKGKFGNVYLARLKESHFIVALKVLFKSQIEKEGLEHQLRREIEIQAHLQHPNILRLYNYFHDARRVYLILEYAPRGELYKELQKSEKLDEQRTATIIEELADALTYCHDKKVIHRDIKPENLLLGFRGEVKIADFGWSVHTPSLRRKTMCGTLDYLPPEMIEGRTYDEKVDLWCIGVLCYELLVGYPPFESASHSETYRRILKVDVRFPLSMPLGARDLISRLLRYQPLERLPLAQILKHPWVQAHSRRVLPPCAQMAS

[14] = target: G protein-coupled receptor kinase 4 (Homo sapiens) (UniProt P32298); assay: Residual activity of GRK4 at 10 uM by microplate scintillation counting

Vascular endothelial growth factor receptor 2, sequence (P35968 whole entry): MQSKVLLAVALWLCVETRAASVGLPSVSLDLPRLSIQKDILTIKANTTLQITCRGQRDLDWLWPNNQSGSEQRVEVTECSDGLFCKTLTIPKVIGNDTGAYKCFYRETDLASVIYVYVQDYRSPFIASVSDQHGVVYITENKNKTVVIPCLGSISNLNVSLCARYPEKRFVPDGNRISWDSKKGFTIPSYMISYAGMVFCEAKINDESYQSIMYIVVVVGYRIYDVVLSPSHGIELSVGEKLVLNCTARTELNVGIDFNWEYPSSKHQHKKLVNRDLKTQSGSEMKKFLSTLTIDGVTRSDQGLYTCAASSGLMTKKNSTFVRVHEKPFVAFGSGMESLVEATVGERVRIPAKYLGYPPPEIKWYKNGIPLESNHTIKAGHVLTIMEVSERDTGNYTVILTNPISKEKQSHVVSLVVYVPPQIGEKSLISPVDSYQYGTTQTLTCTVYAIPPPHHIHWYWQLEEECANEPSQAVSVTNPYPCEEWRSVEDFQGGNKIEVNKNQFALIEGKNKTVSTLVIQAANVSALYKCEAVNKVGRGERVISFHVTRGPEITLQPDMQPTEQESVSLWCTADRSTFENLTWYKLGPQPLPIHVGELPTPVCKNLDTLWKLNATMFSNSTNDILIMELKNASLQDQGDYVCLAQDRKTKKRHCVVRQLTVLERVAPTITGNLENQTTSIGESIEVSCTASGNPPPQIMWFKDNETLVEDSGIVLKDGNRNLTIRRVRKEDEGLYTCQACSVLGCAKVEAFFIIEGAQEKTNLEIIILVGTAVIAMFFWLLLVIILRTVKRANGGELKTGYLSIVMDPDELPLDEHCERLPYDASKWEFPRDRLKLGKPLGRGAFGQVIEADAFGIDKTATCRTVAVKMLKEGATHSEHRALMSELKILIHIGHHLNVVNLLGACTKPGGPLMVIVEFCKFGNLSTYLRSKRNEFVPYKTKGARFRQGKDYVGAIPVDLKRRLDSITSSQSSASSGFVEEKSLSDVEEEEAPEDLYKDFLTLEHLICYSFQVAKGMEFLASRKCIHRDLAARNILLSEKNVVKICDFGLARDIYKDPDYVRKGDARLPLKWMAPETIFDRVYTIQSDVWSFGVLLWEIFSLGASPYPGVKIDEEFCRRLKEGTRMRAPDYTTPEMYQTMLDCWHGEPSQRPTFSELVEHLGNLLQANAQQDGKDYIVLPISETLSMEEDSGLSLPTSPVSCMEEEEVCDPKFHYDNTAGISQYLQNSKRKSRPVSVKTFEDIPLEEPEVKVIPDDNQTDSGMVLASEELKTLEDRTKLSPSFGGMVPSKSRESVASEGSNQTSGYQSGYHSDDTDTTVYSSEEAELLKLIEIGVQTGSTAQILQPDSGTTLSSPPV
Ephrin type-A receptor 4 (Homo sapiens), sequence (P54764 whole entry): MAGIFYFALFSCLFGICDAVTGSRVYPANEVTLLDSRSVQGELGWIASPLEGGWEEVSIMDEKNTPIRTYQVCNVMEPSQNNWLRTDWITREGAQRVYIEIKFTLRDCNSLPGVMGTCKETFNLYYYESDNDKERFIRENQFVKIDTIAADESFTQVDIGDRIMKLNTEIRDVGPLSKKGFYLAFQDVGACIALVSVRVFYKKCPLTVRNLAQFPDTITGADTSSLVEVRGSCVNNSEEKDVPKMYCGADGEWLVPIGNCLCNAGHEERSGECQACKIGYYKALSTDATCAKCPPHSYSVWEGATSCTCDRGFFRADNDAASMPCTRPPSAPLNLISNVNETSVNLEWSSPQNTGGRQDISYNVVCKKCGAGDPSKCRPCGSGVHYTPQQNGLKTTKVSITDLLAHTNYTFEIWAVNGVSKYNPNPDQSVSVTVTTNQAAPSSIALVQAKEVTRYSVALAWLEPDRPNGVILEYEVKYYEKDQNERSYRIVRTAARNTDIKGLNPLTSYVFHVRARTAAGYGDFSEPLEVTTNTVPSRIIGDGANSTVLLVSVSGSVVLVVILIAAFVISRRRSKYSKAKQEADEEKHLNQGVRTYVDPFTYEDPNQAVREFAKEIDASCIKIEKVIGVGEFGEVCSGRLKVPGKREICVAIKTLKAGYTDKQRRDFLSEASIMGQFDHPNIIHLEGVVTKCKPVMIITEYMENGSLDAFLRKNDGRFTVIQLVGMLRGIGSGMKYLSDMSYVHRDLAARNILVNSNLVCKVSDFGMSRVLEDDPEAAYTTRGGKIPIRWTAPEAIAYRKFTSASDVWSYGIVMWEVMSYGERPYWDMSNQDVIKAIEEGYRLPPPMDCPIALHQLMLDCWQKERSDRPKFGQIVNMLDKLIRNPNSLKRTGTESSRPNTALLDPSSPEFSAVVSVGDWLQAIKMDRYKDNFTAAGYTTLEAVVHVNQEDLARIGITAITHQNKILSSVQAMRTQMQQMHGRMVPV
Platelet-derived growth factor receptor beta, sequence (P09619 whole entry): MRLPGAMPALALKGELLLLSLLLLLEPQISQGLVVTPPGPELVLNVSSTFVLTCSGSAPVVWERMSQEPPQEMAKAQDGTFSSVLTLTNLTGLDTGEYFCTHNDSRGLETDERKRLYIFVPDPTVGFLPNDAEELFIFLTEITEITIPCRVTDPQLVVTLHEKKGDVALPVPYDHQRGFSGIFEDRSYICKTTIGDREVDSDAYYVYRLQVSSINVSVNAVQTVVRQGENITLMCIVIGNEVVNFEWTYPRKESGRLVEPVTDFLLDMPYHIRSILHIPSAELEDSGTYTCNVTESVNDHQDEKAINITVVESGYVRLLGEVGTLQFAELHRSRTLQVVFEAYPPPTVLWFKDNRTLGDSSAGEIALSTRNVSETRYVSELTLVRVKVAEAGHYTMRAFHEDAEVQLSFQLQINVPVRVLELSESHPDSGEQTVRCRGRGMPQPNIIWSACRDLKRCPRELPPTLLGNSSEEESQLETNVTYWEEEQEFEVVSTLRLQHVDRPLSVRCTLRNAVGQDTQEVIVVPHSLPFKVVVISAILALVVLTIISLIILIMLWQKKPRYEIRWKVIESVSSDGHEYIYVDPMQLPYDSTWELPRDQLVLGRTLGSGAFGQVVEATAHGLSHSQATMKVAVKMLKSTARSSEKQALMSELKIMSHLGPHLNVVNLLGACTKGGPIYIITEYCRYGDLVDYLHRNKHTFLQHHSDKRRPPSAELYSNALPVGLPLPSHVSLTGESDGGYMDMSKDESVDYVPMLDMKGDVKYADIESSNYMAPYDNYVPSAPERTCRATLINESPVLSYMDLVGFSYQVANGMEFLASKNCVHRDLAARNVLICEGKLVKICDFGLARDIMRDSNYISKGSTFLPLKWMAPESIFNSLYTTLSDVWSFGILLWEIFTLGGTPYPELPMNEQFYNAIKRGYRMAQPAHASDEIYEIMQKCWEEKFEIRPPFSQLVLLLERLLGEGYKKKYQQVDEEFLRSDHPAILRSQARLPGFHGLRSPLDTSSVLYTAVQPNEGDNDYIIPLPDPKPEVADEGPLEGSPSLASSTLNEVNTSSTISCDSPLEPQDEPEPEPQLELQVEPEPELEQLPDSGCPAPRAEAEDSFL
Serine/threonine-protein kinase PLK2 (Homo sapiens), sequence (Q9NYY3 whole entry, looked up): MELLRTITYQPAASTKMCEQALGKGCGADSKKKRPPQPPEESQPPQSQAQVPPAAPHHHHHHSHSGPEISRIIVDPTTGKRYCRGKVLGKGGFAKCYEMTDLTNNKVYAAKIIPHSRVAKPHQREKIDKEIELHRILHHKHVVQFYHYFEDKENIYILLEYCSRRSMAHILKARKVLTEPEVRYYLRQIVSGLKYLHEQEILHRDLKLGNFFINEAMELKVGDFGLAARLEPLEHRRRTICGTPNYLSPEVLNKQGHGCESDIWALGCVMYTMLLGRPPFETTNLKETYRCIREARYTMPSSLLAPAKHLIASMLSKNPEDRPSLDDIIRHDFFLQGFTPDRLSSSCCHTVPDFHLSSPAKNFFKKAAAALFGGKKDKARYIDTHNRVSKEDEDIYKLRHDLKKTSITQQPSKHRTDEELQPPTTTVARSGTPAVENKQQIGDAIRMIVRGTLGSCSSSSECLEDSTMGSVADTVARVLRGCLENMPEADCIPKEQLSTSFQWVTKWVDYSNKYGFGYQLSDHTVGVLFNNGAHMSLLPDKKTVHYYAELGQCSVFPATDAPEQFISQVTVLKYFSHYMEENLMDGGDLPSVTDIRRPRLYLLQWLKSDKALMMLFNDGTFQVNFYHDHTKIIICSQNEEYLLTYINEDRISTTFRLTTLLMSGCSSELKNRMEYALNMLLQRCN
Casein kinase I isoform gamma-1 (Homo sapiens), sequence (Q9HCP0 whole entry, looked up, canonical isoform): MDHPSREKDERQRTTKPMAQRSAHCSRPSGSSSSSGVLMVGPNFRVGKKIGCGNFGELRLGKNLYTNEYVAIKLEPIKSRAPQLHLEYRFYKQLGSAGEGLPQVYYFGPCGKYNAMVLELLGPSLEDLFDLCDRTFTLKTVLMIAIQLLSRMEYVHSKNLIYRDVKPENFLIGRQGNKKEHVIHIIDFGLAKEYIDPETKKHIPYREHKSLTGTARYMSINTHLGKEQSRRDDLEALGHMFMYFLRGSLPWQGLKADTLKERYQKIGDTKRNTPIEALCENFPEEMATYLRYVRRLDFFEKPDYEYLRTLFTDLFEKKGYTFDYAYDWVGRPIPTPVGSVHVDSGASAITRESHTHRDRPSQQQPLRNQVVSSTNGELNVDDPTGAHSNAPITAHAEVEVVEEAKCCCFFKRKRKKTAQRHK
Dual specificity mitogen-activated protein kinase kinase 1 (Homo sapiens), sequence (Q02750 whole entry): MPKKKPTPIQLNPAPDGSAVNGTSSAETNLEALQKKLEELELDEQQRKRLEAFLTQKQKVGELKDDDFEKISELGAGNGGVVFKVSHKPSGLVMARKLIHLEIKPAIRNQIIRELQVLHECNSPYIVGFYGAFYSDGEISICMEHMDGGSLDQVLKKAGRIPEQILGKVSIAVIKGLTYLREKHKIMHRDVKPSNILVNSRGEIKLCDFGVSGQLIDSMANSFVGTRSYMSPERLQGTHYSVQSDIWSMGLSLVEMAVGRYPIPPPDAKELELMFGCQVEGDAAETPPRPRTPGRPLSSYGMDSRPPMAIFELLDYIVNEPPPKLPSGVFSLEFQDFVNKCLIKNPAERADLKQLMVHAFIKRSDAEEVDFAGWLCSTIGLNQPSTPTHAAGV

Row | IC50 [1] | IC50 [2] | residual activity [3] | residual activity [4] | residual activity [5] | residual activity [6] | residual activity [7] | residual activity [8] | residual activity [9] | residual activity [10] | residual activity [11] | residual activity [12] | residual activity [13] | residual activity [14] | SMILES
1 | 140 nM | 350 nM | 34% | 107% | 95% | 94% | 86% | 62% | 98% | 84% | 59% | 100% | 42% | 159% | COc1cc2c(Oc3ccc(-c4nc5ccccc5s4)cc3)ncnc2cc1OCCCN1CCCC1
2 | 121 nM | 147 nM | 54% | 109% | 94% | 102% | 86% | 28% | 93% | 102% | 53% | 102% | 42% | 171% | COc1cc2c(Oc3ccc(-c4nc5ccccc5s4)cc3)ncnc2cc1OCCCN1CCN(C)CC1
3 | 190 nM | 420 nM | 38% | 107% | 95% | 92% | 94% | 27% | 104% | 100% | 52% | 97% | 48% | 154% | COc1cc2c(Oc3ccc(-c4nc5ccccc5s4)cc3F)ncnc2cc1OCCCN1CCN(C)CC1

Source: ChEMBL document CHEMBL1152560, “Substituted 2-arylbenzothiazoles as kinase inhibitors: hit-to-lead optimization” (Bioorg Med Chem, 2009)
